Hits are enriched below; roughly 3.1% of the tested compounds scored in any of these assays.
Cneo AK release: causes C. neoformans cell lysis. lysis activity, % at 15 µM. hit rate 0.2% among 360,000. adenylate kinase release luminescence, 4 h; normalised: neutral wells 0, clomiphene wells 100. AID 651654;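 active = mean lysis activity across replicates of at least 80%, whatever share of replicates individually reach that level; inactive = mean lysis activity below 80%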
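Material – Cryptococcus neoformans yeast cells · Quantity – 5 × 10^6 yeast cells/mL · Buffer or medium – YPD medium · Compound – single dose · Timing – 4 h static compound exposure, 37 °C, read 1 h post-reagent · Signal – adenylate kinase release luminescence · Read-out basis – lysis from increased AK signal · Benchmarks – Clomiphene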
DENV2 CPE: protects cells from dengue virus 2 cytopathic effect; DENV2-infected cells, cytopathic effect rescue, plate reader; CPE inhibition, % at 9.99 µM; hit rate 1.7% among 350,000; in the data active = CPE inhibition above about 20%, passing the limit was not always enough; inconclusive = no clear call, values can overlap the other calls; tested in BHK-21 cells;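 note: 0% = median of neutral control wells and 100% = median of positive control wells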
E-selectin induc: induces E-selectin expression in human endothelial cells | HUVEC E-selectin immunofluorescence imaging; normalized: neutral wells 0, TNF-alpha wells 100 | activation, % at 7.58 µM | hit rate 0.37% among 260,000;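 active = mean E-selectin-positive cell signal at least 10% of the positive control, reached in at least 60% of replicates, without over 20% cell loss; inconclusive = no rule given, readout overlaps actives, possibly toxicity-flagged; inactive = the rest, including those meeting only one limit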
Target sequence (P16581 whole entry, looked up): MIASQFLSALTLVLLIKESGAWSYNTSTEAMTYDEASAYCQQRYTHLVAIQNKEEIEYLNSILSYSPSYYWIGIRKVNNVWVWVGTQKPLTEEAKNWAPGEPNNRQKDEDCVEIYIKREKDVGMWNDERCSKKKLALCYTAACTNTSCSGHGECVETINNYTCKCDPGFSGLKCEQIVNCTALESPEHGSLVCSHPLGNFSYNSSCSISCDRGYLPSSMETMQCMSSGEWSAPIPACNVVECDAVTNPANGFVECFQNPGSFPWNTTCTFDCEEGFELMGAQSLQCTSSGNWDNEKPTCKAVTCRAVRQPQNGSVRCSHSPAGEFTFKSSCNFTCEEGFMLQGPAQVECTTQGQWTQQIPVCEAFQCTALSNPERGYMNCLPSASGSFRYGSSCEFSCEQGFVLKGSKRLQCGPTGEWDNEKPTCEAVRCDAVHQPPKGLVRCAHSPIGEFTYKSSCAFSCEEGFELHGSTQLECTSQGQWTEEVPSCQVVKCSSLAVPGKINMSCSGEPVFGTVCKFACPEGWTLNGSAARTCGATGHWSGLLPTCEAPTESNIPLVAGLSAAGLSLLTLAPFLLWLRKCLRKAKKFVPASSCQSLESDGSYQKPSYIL
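Assay system: HUVEC primary endothelial cells. Input: 3,000 HUVEC seeded per well. Doses: one compound dose added by pin transfer. Read-out basis: % PE-positive cells. Benchmarks: TNF-alpha high, DMSO low. Detection: immunofluorescence imaging. Buffer or medium: EGM-2, gelatin.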
rRNA inh HTS: inhibitors of bacterial rRNA selective over humanized ribosomes; E. coli WT GFP vs humanized-ribosome RFP mutants, fluorescence, 24 h; stronger effect = lower value; DMSO median 0, no signal -100; GFP signal change (wild-type ribosome), % (concentration not given with the values); hit rate 1.6% among 350,000;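 active = significant combined selectivity score with lowered wild-type GFP, culture density cut under 30%, mutant RFP and density less affected; inactive = any of these conditions unmet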
miR122 inh: blocks miR-122 activity in Huh7 sensor cells. Huh7 miR-122 Renilla luciferase sensor, 48 h; neutral wells = 0, positive control = 100. activation (reporter increase), % at 12.5 µM. hit rate 0.3% among 340,000;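 active = mean replicate activation score at least 90 and every replicate individually at or above 90; inconclusive = only one of the two criteria met; inactive = neither criterion met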;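 note: higher luciferase means less miR-122 activity so hits act as miR-122 inhibitors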
* hit, by the source's call; ? = inconclusive; / = no result shown; [ ] = remark or other dose.

SMILES	Cneo AK release	DENV2 CPE	E-selectin induc	rRNA inh HTS	miR122 inh
C[C@H](CO)N1C[C@H](C)[C@@H](CN(C)C(=O)c2ccc(F)cc2)Oc2cc(Br)ccc2S1(=O)=O	9	8	0	-5	-1
O=C(NN=Cc1cc(Cl)ccc1[N+](=O)[O-])c1ccco1	/	-9	0	-19*	/
C=CCNC(=O)[C@H]1[C@@H]2C(=O)O[C@@H](c3ccccc3)[C@@H](c3ccccc3)N2[C@@H](c2ccc(O)cc2)[C@]12C(=O)Nc1ccc(C#CCCO)cc12	/	-8	/	/	/
CC(/C=N/N1CCN(c2ccccc2)CC1)=C\c1ccccc1	0	1	/	10	-15
O=C(O)C[C@@H]1C=C[C@H](NC(=O)c2ccccc2F)[C@H](CO)O1	/	/	0	0	/
CO[C@@H]1CN(C)C(=O)c2cc(NC(=O)NC3CCCCC3)ccc2OC[C@@H](C)NC[C@@H]1C	-1	9	0	2	5[16.7 µM]
CO[C@@H]1CN(C)C(=O)c2ccc(NC(=O)c3cccc(F)c3)cc2OC[C@H](C)N(C)C[C@@H]1C	/	/	0	0	-19[16.7 µM]
O=C(Nc1sc2c(c1C(=O)O)CCC2)c1ccco1	/	/	/	7	123*
CC(C)CC#Cc1cnc2c(c1)C(=O)N([C@@H](C)CO)C[C@@H](C)[C@H](CN(C)C(=O)c1ccc3c(c1)OCO3)O2	0	15	1	4	-4[16.7 µM]
C[C@@H]1CN([C@H](C)CO)C(=O)c2cc(C#CCN(C)C)cnc2O[C@@H]1CN(C)C(=O)CCN1CCCCC1	-10	-2	0	-7	-9[16.7 µM]
C/C=C/c1ccc([C@@H]2[C@@H](CO)N(C(=O)CC)[C@H]2CNC(=O)C2CC2)cc1	-1	3	0	1	12[16.7 µM]
Cc1ccc(OCc2ccc(C(=O)NN)o2)c([N+](=O)[O-])c1	/	-1	14	1	/
Cc1ccc(S(=O)(=O)N(C)C[C@@H]2Oc3ccc(NC(=O)CCC(F)(F)F)cc3C(=O)N([C@H](C)CO)C[C@@H]2C)cc1	-14	47*	0	-1	3[16.7 µM]
COc1ccc(C(C)NC(=O)c2ccc(Br)cc2)cc1OC (centres undefined)	-2	-14	/	0	-1
COc1cc(C=NNC(=O)c2ccccc2NS(=O)(=O)c2cccs2)cc(OC)c1O	0	17	0	-52	3
COc1ccccc1CN1C[C@@H](C)[C@@H](OC)CN(C)C(=O)c2ccc(NC(C)=O)cc2OC[C@@H]1C	1	19	0	1	5[16.7 µM]
CCCN1C[C@H](C)[C@@H](OC)CN(C)C(=O)c2ccc(NC(=O)Nc3c(C)noc3C)cc2OC[C@H]1C	-1	21*	0	-2	7[16.7 µM]
O=C(Nc1ccccc1)N1CCCCN2[C@H](C1)[C@H](c1ccc(C#CC3CC3)cc1)[C@@H]2CO	108*	-5	0	5	56[16.7 µM]
CCCC#Cc1ccc2c(c1)O[C@@H](CN(C)C(=O)c1ccccc1)[C@@H](C)CN([C@H](C)CO)S2(=O)=O	53	-4	96*	-1	9[16.7 µM]
C[C@H](CO)N1C[C@H](C)[C@@H](CN(C)Cc2ccccc2)Oc2ccc(N(C)C)cc2CC1=O	1	6	0	1	16[16.7 µM]
Cc1ccc(S(=O)(=O)Nc2ccc3c(c2)C(=O)N([C@@H](C)CO)C[C@@H](C)[C@@H](CN(C)C(=O)NC2CCCCC2)OCCCC[C@@H](C)O3)cc1	-1	-2	0	1	-5[16.7 µM]
COCC(=O)Nc1ccc2c(c1)[C@@H]1C[C@H](CC(=O)N(C)C)O[C@@H](CO)[C@@H]1O2	-1	30*	0	4	0[16.7 µM]
O=C(Nc1ccccc1)N[C@H]1CC[C@H](CCNC(=O)c2ccccc2F)O[C@@H]1CO	0	1	-1	2	/
CCNC(=O)C[C@H]1CC[C@H]2[C@@H](COc3ccc(NS(C)(=O)=O)cc3C(=O)N2C)O1	49	7	0	4	-33[16.7 µM]
N#C[C@H]1[C@H](c2ccc(-c3cccc(F)c3)cc2)[C@@H](CO)N1c1nc(-c2ccccc2)cs1	/	38*	0	-4	/
SMILES	Cneo AK release	DENV2 CPE	E-selectin induc	rRNA inh HTS	miR122 inh
COC(=O)[C@]1(Cc2ccccc2CN=[N+]=[N-])N=C(c2ccc(OCCCO)cc2)O[C@@H]1c1ccccc1	-10	-2	/	/	/
CCN(C(=O)N(CC)c1ccccc1)c1ccccc1	2	20*	/	4	-5
Cc1noc(C)c1CSc1nc2ccccc2c(=O)n1-c1ccccc1	-1	/	/	/	99*
C[C@@H]1CN([C@H](C)CO)C(=O)Cc2cc(NC(=O)Nc3ccccc3)ccc2O[C@@H]1CN(C)C(=O)NC1CCCCC1	5	35*	0	4	0[16.7 µM]
Cc1ccccc1S(=O)(=O)N1CC[C@@H]2[C@@H](CO)N(C)c3ccc(-c4cccc(F)c4)cc3[C@@H]21	-16	44*	0	3	79[16.7 µM]
COc1ccc(NC(=O)c2cccn(CC=C(C)C)c2=O)cc1	/	1	/	-26*	-3
CCC(=O)NC[C@@H]1N[C@@H](CO)[C@H]1c1ccc(-c2cccc(C#N)c2)cc1	1	2	0	-4	30[16.7 µM]
CC(=O)Nc1ccc2nc(CN3CCC(CO)(CCc4ccccc4)CC3)ccc2c1	1	-1	/	8	162*
C[C@@H]1CCCCO[C@@H](CN(C)CC2CCCCC2)[C@H](C)CN([C@H](C)CO)C(=O)c2cc(NC(=O)Nc3cccc4ccccc34)ccc2O1	1	118*	2	-4	-30[16.7 µM]
O=S(=O)(NCc1csc(-c2cccs2)n1)c1ccc(Cl)cc1	1	2	52*	-36	17
CCNC(=O)C[C@H]1CC[C@H]2[C@@H](COC[C@H](O)CN2Cc2ccc(Cl)c(Cl)c2)O1	-5	109*	0	-10	0[16.7 µM]
Cn1cnnc1SCC(=O)Nc1ccc2nc(SCc3ccccc3F)sc2c1	-5	-1	/	-23*	0
CN(C)C(=O)[C@@H]1[C@@H](CO)[C@@H]2Cn3c(ccc(C4=CCCCC4)c3=O)[C@H]1N2Cc1ccccc1	2	1	0	-5	6[16.7 µM]
O=C1NC(Cc2ccc(O)cc2)c2nc3ccccc3c(=O)n2-c2ccccc21 (centres undefined)	/	39*	0	1	/
CCC(=O)N1[C@@H]2Cn3c(ccc(-c4ccncc4)c3=O)[C@H]1[C@@H](C(=O)NC1Cc3ccccc3C1)[C@@H]2CO	53	2	0	-1	/
Cc1ccc(NC(=S)N(C)N)cc1Cl	1	2	0	-25*	-7
C=CCOc1ccc(CNCc2cccnc2)cc1OCC	1	22*	/	11	2
CO[C@@H]1CN(C)C(=O)c2cc(NC(=O)c3cc(C)on3)ccc2OC[C@H](C)N(C(=O)C2CC2)C[C@H]1C	-4	21*	0	3	-3[16.7 µM]
Cc1noc(C)c1NC(=O)Nc1ccc2c(c1)C(=O)N([C@@H](C)CO)C[C@@H](C)[C@@H](CN(C)S(=O)(=O)c1ccccc1)O2	/	/	0	3	-4[16.7 µM]
COC(=O)c1sc(C(F)(F)F)c(-c2ccccc2)c1S(=O)(=O)N1CCCC1	1	-2	0	-26*	/
O=C(CSc1n[nH]c(-c2ccco2)n1)Nc1ccc(Br)cc1	0	30*	0	-50	-2
COc1ccc(OC)c(-c2csc(NC(=O)Cc3ccccc3F)n2)c1	-5	-5	/	-20	117*

Assay outcomes deposited in PubChem BioAssay by Broad Institute.
